Data from ChEMBL document CHEMBL5653631, “A Potent and Selective ULK1 Inhibitor Suppresses Autophagy and Sensitizes Cancer Cells to Nutrient Stress” (iScience, 2018).
Each block holds one molecule with its values, some of them ahead of it.

Key:
[1] = molecular target: T1, Tyrosine-protein kinase JAK3 (Homo sapiens) (UniProt P52333); assay: Inhibition of human recombinant JAK3 at 500 nM related to control ULK1
T1 sequence (whole entry): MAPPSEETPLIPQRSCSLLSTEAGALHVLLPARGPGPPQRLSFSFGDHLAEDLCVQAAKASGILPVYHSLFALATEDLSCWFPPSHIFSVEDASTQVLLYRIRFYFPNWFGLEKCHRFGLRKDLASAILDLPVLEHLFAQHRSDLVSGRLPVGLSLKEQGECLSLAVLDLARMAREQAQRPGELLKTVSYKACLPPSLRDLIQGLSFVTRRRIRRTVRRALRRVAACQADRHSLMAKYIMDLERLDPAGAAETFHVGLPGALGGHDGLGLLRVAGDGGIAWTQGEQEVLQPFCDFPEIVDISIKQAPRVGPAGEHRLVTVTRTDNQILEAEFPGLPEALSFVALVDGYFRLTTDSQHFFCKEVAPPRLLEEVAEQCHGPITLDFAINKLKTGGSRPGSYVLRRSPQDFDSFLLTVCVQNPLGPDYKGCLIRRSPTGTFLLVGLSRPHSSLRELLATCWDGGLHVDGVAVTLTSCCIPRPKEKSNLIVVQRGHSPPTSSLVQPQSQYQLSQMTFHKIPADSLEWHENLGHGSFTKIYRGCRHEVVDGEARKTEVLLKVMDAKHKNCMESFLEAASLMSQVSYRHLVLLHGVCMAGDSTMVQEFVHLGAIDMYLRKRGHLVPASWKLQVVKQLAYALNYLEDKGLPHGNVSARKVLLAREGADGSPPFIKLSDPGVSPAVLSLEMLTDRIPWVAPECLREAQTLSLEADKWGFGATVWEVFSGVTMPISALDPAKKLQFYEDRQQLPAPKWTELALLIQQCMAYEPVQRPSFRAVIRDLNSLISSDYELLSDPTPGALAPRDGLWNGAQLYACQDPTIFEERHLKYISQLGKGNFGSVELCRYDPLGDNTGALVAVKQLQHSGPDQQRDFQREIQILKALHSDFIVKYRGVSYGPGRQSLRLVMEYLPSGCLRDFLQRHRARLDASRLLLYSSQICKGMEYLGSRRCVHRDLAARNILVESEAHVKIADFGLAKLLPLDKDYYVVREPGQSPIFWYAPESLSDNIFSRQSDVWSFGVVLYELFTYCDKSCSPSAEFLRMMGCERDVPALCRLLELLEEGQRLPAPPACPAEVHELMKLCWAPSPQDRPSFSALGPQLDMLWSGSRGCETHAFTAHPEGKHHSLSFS

[2] = molecular target: Fibroblast growth factor receptor 2 (Homo sapiens) (UniProt P21802); assay: Inhibition of human recombinant FGFR2 at 40 nM related to control ULK1
Fibroblast growth factor receptor 2 (Homo sapiens), sequence (P21802 22-821 limits assumed): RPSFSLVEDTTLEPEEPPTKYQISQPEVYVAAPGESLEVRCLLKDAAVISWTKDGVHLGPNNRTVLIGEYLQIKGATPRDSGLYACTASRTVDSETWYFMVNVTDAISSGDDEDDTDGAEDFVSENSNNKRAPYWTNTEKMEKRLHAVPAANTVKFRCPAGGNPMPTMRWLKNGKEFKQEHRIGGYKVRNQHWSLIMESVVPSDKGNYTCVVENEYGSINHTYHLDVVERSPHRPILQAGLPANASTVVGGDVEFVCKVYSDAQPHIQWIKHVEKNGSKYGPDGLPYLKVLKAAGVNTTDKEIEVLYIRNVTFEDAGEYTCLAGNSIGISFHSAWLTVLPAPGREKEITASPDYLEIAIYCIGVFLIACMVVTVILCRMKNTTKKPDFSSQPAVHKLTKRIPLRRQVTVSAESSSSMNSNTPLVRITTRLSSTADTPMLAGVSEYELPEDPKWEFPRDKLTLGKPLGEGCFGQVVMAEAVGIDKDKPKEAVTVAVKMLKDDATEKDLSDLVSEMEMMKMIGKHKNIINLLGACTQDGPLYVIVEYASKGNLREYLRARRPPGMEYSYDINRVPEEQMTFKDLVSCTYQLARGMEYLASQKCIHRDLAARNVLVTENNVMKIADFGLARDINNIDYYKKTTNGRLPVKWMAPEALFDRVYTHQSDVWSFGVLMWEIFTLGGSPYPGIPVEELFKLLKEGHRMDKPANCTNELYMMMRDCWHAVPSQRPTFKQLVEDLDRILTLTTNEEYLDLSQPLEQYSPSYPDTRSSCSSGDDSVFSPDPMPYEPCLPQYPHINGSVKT

[3] = organism: Homo sapiens; assay: Inhibition of human recombinant CK1d at 40 nM related to control ULK1
[4] = molecular target: Tyrosine-protein kinase JAK2 (Homo sapiens) (UniProt O60674); assay: Inhibition of human recombinant JAK2 at 40 nM related to control ULK1
Tyrosine-protein kinase JAK2 (Homo sapiens), sequence (O60674 whole entry): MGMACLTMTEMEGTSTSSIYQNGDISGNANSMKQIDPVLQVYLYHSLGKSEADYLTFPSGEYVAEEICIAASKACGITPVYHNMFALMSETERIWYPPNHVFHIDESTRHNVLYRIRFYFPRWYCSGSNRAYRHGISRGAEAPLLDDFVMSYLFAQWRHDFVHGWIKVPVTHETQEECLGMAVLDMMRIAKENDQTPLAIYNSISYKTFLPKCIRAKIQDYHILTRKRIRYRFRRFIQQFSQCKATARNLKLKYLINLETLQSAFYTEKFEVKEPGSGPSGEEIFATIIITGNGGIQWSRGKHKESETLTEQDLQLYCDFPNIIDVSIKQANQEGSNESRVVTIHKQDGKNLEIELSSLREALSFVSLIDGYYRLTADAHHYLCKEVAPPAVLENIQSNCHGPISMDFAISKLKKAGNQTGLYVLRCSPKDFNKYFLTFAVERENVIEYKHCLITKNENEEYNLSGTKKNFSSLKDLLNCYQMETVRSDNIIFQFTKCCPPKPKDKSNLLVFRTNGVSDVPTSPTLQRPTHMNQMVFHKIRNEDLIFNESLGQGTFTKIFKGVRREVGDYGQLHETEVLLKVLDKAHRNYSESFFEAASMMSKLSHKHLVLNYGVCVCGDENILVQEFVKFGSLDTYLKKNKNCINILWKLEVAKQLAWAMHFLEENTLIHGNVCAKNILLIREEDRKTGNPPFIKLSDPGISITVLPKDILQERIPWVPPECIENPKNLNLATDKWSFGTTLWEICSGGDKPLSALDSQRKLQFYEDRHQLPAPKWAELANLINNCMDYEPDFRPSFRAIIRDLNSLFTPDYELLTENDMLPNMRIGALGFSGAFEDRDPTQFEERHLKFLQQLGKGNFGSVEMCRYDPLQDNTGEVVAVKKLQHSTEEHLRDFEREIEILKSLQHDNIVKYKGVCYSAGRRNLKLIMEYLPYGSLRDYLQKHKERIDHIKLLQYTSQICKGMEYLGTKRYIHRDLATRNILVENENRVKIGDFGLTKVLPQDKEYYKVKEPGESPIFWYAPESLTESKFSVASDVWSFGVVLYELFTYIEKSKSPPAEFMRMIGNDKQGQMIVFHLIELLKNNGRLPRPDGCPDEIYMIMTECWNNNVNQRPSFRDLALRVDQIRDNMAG

[5] = molecular target: Protein-tyrosine kinase 2-beta (Homo sapiens) (UniProt Q14289); assay: Inhibition of human recombinant PYK2 at 40 nM related to control ULK1
Protein-tyrosine kinase 2-beta (Homo sapiens), sequence (Q14289 whole entry, looked up): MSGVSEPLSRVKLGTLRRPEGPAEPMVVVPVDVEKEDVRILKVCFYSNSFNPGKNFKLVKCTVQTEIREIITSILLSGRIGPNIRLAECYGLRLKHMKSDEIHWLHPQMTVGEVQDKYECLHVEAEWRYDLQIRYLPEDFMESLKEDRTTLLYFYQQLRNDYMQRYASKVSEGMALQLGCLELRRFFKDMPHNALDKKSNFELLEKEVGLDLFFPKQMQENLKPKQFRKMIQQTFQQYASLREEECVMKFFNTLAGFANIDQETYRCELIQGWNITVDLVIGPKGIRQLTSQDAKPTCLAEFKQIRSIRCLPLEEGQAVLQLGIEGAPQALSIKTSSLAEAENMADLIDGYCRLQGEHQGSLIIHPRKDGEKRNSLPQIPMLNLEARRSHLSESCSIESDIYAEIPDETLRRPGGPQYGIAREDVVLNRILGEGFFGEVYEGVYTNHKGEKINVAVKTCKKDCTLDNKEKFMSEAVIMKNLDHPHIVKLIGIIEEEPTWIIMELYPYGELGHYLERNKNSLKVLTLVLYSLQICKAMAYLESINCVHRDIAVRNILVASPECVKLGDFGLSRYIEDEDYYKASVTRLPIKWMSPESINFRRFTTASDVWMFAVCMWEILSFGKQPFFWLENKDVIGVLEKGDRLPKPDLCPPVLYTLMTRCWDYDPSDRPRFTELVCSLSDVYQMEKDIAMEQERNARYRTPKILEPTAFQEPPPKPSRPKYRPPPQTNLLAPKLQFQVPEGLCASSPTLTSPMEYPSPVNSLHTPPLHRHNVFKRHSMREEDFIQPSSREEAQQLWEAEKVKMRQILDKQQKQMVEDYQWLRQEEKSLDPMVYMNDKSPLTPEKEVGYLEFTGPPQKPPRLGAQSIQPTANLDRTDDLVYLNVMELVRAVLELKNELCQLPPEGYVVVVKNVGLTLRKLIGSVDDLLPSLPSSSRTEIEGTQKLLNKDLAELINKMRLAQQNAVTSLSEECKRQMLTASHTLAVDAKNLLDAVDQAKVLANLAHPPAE

[6] = molecular target: T2, G protein-coupled receptor kinase 3 (Homo sapiens) (UniProt P35626); assay: Inhibition of human recombinant BARK2 at 40 nM related to control ULK1
T2 sequence (whole entry): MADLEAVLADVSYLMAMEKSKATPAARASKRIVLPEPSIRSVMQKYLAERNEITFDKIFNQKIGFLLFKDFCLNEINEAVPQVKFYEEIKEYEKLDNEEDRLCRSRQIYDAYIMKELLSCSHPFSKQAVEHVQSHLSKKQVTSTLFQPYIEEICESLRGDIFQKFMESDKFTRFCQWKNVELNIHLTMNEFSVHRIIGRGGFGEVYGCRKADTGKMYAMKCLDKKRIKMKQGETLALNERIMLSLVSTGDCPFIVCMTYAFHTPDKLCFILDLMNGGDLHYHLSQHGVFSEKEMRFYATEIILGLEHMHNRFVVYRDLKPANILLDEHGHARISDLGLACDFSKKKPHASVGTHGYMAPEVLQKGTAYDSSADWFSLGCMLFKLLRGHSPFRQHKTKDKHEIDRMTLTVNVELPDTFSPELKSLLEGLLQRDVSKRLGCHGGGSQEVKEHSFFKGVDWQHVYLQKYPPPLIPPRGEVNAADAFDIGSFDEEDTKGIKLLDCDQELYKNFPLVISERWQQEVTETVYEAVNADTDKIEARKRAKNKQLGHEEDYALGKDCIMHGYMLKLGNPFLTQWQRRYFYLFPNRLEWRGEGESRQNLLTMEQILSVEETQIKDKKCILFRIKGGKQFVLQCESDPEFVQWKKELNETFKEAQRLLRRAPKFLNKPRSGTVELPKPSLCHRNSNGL
Outline: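 Radiometric activity assays in a panel of 327 human recombinant kinases, each run in duplicate at one inhibitor concentration. Activity remaining is expressed as percent of vehicle control, and percent inhibition is calculated as 100% minus percent activity remaining.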

[7] = molecular target: Cell division cycle 7-related protein kinase (Homo sapiens) (UniProt O00311); assay: Inhibition of human recombinant CDC7 at 15 nM related to control ULK1
Cell division cycle 7-related protein kinase (Homo sapiens), sequence (O00311 whole entry, looked up): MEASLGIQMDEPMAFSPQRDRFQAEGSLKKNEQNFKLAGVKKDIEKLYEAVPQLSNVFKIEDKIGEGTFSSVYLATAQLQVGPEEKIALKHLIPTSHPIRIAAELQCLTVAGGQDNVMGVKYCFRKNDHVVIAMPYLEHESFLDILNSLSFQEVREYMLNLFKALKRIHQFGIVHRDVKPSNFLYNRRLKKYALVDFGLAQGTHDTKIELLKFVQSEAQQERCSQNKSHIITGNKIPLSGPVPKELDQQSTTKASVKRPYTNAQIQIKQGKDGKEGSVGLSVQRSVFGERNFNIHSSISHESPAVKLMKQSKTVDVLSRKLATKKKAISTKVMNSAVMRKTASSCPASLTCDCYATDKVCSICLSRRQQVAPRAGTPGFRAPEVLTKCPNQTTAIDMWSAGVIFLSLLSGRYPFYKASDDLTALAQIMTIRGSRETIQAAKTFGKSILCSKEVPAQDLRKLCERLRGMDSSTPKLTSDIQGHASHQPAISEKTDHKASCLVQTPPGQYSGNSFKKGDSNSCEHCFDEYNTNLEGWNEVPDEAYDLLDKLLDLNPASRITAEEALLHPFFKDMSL

fold change (FC) [1]: 0.28
Structure (SMILES): CNC(=O)c1ccccc1Oc1nc(Nc2cc(OC)c(OC)c(OC)c2)ncc1Br

fold change (FC) [2]: 0
fold change (FC) [3]: 0.04
fold change (FC) [4]: 0
fold change (FC) [5]: 0.04
fold change (FC) [6]: 0.1
Structure (SMILES): O=C(N[C@@H](C1CC1)C(F)(F)F)c1cc(-c2cnn3cc(-c4ccc(F)cc4)cnc23)cs1

fold change (FC) [7]: 0.09
Structure (SMILES): CC(C)[C@H](NC(=O)c1cc(-c2cnn3cc(-c4ccc(OCCN5CCCCC5)cc4)cnc23)cs1)C(F)(F)F
